In ChEMBL document CHEMBL1157717, “Design, synthesis and biological evaluation of 6-(benzyloxy)-4-methylquinolin-2(1H)-one derivatives as PDE3 inhibitors” (Bioorg Med Chem, 2010):

Legend:
[1] = Positive inotropic activity in isolated reserpine-treated Wistar rat whole atrium assessed as heart rate at 1 uM (Rvb=100+/-3%); type: functional, Cardiac atrium
In short: (§1)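 Male Wistar rats (250–350 g) received reserpine 5 mg/kg ip 24 h before thiopental anaesthesia. Whole atria were mounted in Krebs–Henseleit gassed with 95% O2/5% CO2, 35–37 °C, pH 7.35–7.45, under about 0.5 g resting tension with 40–50 min equilibration. Only tyramine (1.5 μM)-unresponsive preparations were used. Compounds were added cumulatively (1–100 μM), with isometric force and rate recorded. Values are mean ± SEM, six atria.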

[2] = Positive inotropic activity in isolated reserpine-treated Wistar rat whole atrium assessed as contraction at 1 uM (Rvb=100+/-4%); type: functional, Cardiac atrium; in short: as §1
[3] = Positive inotropic activity in isolated reserpine-treated Wistar rat whole atrium assessed as heart rate at 100 uM (Rvb=100+/-3%); type: functional, Cardiac atrium; in short: as §1
[4] = Positive inotropic activity in isolated reserpine-treated Wistar rat whole atrium assessed as contraction at 10 uM (Rvb=100+/-4%); type: functional, Cardiac atrium; in short: as §1
[5] = Positive inotropic activity in isolated reserpine-treated Wistar rat whole atrium assessed as heart rate at 10 uM (Rvb=100+/-3%); type: functional, Cardiac atrium; in short: as §1
[6] = biological target: T1, cGMP-inhibited 3',5'-cyclic phosphodiesterase 3B (Homo sapiens, UniProt Q13370); assay: Inhibition of human PDE3B by fluorescence microplate reader
In short: (§2)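 IMAP fluorescence-polarization PDE assay: 1 ng PDE3A or PDE3B, 100 nM FAM-cAMP in IMAP reaction buffer, 60 min at room temperature. Binding reagent (1:600) added for a further 60 min at room temperature. Read at ex 485/em 528 nm, in duplicate. % activity is normalised to the no-enzyme and maximum-FP values. IC50 comes from a sigmoidal fit over 0.01–100 μM.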
Target sequence in this assay (Q13370 whole entry): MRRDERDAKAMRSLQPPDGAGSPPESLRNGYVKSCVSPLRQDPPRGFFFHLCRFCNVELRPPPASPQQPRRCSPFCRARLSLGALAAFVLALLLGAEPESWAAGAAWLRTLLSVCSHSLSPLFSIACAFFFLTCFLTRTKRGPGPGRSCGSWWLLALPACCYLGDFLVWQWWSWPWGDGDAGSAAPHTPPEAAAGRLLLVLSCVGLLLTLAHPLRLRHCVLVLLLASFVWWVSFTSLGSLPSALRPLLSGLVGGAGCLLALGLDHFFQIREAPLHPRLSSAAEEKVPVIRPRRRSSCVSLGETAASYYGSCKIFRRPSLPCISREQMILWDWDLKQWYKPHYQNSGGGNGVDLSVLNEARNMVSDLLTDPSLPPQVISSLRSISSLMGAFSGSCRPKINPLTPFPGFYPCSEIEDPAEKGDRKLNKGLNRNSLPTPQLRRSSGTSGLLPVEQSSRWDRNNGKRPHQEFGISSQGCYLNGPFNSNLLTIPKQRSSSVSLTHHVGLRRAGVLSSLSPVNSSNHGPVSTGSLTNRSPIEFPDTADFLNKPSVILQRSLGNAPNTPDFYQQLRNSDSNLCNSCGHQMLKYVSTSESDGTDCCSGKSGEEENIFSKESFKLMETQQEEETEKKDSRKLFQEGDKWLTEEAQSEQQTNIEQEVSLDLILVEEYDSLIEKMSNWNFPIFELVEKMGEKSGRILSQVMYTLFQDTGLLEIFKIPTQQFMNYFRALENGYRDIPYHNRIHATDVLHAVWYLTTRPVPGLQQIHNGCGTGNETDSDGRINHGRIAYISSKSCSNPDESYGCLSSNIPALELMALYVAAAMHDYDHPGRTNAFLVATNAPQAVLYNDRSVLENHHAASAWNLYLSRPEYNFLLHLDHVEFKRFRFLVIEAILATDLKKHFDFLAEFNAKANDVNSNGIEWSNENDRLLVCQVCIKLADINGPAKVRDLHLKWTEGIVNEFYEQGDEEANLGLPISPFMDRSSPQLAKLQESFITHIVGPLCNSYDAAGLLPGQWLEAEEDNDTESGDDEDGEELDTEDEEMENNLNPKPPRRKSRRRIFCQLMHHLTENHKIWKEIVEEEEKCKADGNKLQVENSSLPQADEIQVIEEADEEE

[7] = biological target: T2, cGMP-inhibited 3',5'-cyclic phosphodiesterase 3A (Homo sapiens, UniProt Q14432); assay: Inhibition of human PDE3A by fluorescence microplate reader; in short: as §2
[8] = Positive inotropic activity in isolated reserpine-treated Wistar rat whole atrium assessed as contraction at 100 uM (Rvb=100+/-4%); type: functional, Cardiac atrium; in short: as §1
[9] = biological target: T2, cGMP-inhibited 3',5'-cyclic phosphodiesterase 3A; assay: Ratio of IC50 for vesnarinone to IC50 for drug against human PDE3A by fluorescence microplate reader
[10] = biological target: T1, cGMP-inhibited 3',5'-cyclic phosphodiesterase 3B; assay: Ratio of IC50 for vesnarinone to IC50 for drug against human PDE3B by fluorescence microplate reader
Target sequence in this assay (Q13370 whole entry, looked up): as the sequence (Q13370 whole entry) above

[11] = Positive inotropic activity in isolated reserpine-treated Wistar rat whole atrium assessed as contraction at 100 uM (Rvb=100+/-3%); type: functional, Cardiac atrium; in short: as §1
[12] = biological target: T2, cGMP-inhibited 3',5'-cyclic phosphodiesterase 3A; assay: Ratio of IC50 for vesnarinone to IC50 for drug against human PDE3A by fluorescence microplate reader
[13] = Positive inotropic activity in isolated reserpine-treated Wistar rat whole atrium assessed as contraction at 1 uM (Rvb=100+/-3%); type: functional, Cardiac atrium; in short: as §1
[14] = Positive inotropic activity in isolated reserpine-treated Wistar rat whole atrium assessed as contraction at 10 uM (Rvb=100+/-3%); type: functional, Cardiac atrium; in short: as §1
[15] = Positive inotropic activity in isolated reserpine-treated Wistar rat whole atrium assessed as heart rate at 100 uM (Rvb=100+/-2%); type: functional, Cardiac atrium; in short: as §1
[16] = Positive inotropic activity in isolated reserpine-treated Wistar rat whole atrium assessed as heart rate at 10 uM (Rvb=100+/-2%); type: functional, Cardiac atrium; in short: as §1
[17] = biological target: T1, cGMP-inhibited 3',5'-cyclic phosphodiesterase 3B; assay: Ratio of IC50 for vesnarinone to IC50 for drug against human PDE3B by fluorescence microplate reader
Target sequence in this assay (Q13370 whole entry, looked up): as the sequence (Q13370 whole entry) above

T2 sequence (Q14432 whole entry): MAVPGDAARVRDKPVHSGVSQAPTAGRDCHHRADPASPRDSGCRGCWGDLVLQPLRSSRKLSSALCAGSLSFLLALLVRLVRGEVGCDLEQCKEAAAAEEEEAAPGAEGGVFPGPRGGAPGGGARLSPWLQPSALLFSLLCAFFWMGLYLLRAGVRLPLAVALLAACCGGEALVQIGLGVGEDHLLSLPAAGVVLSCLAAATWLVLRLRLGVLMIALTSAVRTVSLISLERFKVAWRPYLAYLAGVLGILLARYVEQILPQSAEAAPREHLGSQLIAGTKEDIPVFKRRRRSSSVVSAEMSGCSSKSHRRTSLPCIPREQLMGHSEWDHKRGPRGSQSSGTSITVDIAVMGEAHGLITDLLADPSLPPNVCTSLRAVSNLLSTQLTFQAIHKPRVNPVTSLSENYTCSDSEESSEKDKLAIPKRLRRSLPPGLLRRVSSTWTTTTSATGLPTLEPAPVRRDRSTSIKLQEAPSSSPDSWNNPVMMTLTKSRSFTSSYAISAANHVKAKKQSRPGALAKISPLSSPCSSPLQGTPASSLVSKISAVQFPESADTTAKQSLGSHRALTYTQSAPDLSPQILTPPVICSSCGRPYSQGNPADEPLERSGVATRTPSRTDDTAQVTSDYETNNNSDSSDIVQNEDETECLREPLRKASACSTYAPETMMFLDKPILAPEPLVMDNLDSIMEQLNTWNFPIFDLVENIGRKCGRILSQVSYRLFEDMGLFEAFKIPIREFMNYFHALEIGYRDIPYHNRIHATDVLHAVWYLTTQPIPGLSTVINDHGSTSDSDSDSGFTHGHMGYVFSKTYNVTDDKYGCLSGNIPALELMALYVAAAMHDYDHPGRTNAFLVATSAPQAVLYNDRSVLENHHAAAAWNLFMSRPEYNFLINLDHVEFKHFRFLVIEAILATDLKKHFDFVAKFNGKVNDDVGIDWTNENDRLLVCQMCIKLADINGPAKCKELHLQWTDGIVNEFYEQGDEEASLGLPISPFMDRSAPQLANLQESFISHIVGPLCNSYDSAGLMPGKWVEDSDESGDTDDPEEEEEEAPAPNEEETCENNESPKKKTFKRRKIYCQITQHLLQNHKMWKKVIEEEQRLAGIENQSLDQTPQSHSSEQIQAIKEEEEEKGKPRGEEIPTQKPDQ

Row | Compound | IC50 [6] | IC50 [7] | further results
1 | COc1ccc(C(=O)N2CCN(c3ccc4c(c3)CCC(=O)N4)CC2)cc1OC [VESNARINONE] | 13200 nM | 10700 nM | Activity [1]: 103%; Activity [2]: 102%; Activity [3]: 114%; Activity [4]: 121%; Activity [5]: 109%; Activity [8]: 141%
2 | Cc1cc(=O)[nH]c2ccc(OCc3cccc(C(=O)N4CCCCC4)c3)cc12 | 1730 nM | 660 nM | 
3 | Cc1cc(=O)[nH]c2ccc(OCc3cccc(C(=O)N4CCC(=O)CC4)c3)cc12 | 1140 nM | 1260 nM | 
4 | Cc1cc(=O)[nH]c2ccc(OCc3cccc(C(=O)N4CCCC4)c3)cc12 | 1200 nM | 640 nM | 
5 | Cc1cc(=O)[nH]c2ccc(OCc3cccc(C(=O)N4CCC(C)CC4)c3)cc12 | 1610 nM | 430 nM | 
6 | Cc1cc(=O)[nH]c2ccc(OCc3cccc(C(=O)N4CCOCC4)c3)cc12 | 1540 nM | 1340 nM | 
7 | Cc1cc(=O)[nH]c2ccc(OCc3cccc(C(=O)N4CCN(C)CC4)c3)cc12 | 3510 nM | 1760 nM | Ratio IC50 [9]: 6; Ratio IC50 [10]: 4
8 | Cc1cc(=O)[nH]c2ccc(OCc3cccc(C(=O)N4CCC(O)CC4)c3)cc12 | 910 nM | 1350 nM | 
9 | CCN1CCN(C(=O)c2cccc(COc3ccc4[nH]c(=O)cc(C)c4c3)c2)CC1 | 1930 nM | 1440 nM | Activity [11]: 146%; Ratio IC50 [12]: 25; Activity [13]: 101%; Activity [14]: 123%; Activity [15]: 116%; Activity [16]: 108%; Ratio IC50 [17]: 8
10 | Cc1cc(=O)[nH]c2ccc(OCc3cccc(C(=O)N4CCN(CCO)CC4)c3)cc12 | 2800 nM | 1650 nM | 
11 | Cc1cc(=O)[nH]c2ccc(OCc3cccc(C(=O)N4CCC(C(=O)O)CC4)c3)cc12 | 1280 nM | 840 nM | 
